Consider 32 compounds from ChEMBL document CHEMBL1140919, “Structure-based drug design of novel Aurora kinase A inhibitors: structural basis for potency and specificity” (J Med Chem, 2009).

Some results are limits rather than exact numbers.

Assay [1] has as its system T1, Aurora kinase A (Homo sapiens), O14965 [T288D].
T1 sequence (whole entry): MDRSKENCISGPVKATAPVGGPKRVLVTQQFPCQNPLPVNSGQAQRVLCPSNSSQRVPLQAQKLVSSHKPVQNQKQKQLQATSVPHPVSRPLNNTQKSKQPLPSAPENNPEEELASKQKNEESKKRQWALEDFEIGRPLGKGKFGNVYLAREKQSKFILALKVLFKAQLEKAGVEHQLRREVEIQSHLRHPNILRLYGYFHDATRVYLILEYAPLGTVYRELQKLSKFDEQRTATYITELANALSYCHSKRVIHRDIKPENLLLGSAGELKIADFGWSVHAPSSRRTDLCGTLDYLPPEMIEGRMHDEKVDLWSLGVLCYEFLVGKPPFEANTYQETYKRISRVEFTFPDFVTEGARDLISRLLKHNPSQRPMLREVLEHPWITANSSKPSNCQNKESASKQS
Kind of assay: Inhibition of Aurora kinase A T288D mutant expressed in Escherichia coli BL21 DE3 at 10 uM.

The next assay deals with Aurora kinase A (Homo sapiens, UniProt O14965, T288D). Kind of assay: Inhibition of Aurora kinase A T288D mutant expressed in Escherichia coli BL21 DE3.
Assay [2] has as its system RAF proto-oncogene serine/threonine-protein kinase (Homo sapiens), P04049 [Y340D,Y341D]. Briefly: Inhibition of cRaf Y340D/Y341D mutant at 1 uM relative to control.
The target of assay [3] is Angiopoietin-1 receptor (Homo sapiens) (UniProt Q02763). Kind of assay: Inhibition of TEK at 1 uM relative to control.
The target in assay [4] is Vascular endothelial growth factor receptor 1 (Homo sapiens) (UniProt P17948). Briefly: Inhibition of FLT1 at 1 uM relative to control.
The target of assay [5] is Insulin-like growth factor 1 receptor (Homo sapiens) (UniProt P08069). Briefly: Inhibition of IGF1R at 1 uM relative to control.
In assay [6] the target is Aurora kinase C (Homo sapiens) (UniProt Q9UQB9). Briefly: Inhibition of AURKC at 1 uM relative to control.
For assay [7], the target named is ALK tyrosine kinase receptor (Homo sapiens) (UniProt Q9UM73). Briefly: Inhibition of ALK at 1 uM relative to control.
Assay [8] addresses 3-phosphoinositide-dependent protein kinase 1 (Homo sapiens) (UniProt O15530). Kind of assay: Inhibition of PDK1 at 1 uM relative to control.
Assay [9] has as its target Ephrin type-A receptor 1 (Homo sapiens) (UniProt P21709). Briefly: Inhibition of EPHA1 at 1 uM relative to control.
In assay [10] the target is Aurora kinase A (Homo sapiens) (UniProt O14965). Briefly: Inhibition of Aurora kinase A Thr288 autophosphorylation in human HCT116 cells by Western blot. It is filed as cell-based. Conditions: HCT-116. The method in brief: (§1)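 HCT-116 cells, 4 × 10^5 per well, were seeded for 24 h and synchronized with 40 ng/mL nocodazole for 16 h. They were then exposed to compound at 0.625–40 µM for 2 h at 37 °C. Cells were lysed in SDS sample buffer (pH 6.8, 2% SDS) at 95 °C for 10 min, and 50 µg was run on SDS-PAGE. Blots were probed for phospho-Aurora A (Thr288) and phospho-histone H3 (Ser10) with HRP detection.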

For assay [11], the target named is Serine/threonine-protein kinase mTOR (Homo sapiens) (UniProt P42345). Briefly: Inhibition of FRAP1 at 1 uM relative to control.
In assay [12] the target is Aurora kinase A (Homo sapiens) (UniProt O14965). Briefly: Inhibition of AURKA at 1 uM relative to control.
Assay [13] has as its target Mitogen-activated protein kinase 14 (Homo sapiens) (UniProt Q16539). Kind of assay: Inhibition of MAPK14 at 1 uM relative to control.
The target of assay [14] is Tyrosine-protein kinase ABL1 (Homo sapiens) (UniProt P00519). Kind of assay: Inhibition of ABL1 at 1 uM relative to control.
For assay [15], the target named is Inhibitor of nuclear factor kappa-B kinase subunit epsilon (Homo sapiens) (UniProt Q14164). Kind of assay: Inhibition of IKK epsilon at 1 uM relative to control.
The target in assay [16] is Receptor tyrosine-protein kinase erbB-2 (Homo sapiens) (UniProt P04626). Briefly: Inhibition of ERBB2 at 1 uM relative to control.
The target of assay [17] is Mast/stem cell growth factor receptor Kit (Homo sapiens) (UniProt P10721). Briefly: Inhibition of KIT at 1 uM relative to control.
In assay [18] the target is Aurora kinase B (Homo sapiens) (UniProt Q96GD4). Briefly: Inhibition of Aurora kinase B in human HCT116 cells assessed as reduced phosphorylated histone H3 levels by Western blot. It is filed as cell-based. Conditions: HCT-116. Put shortly: as §1
Assay [19] concerns the target Proto-oncogene tyrosine-protein kinase Src (Homo sapiens) (UniProt P12931). Kind of assay: Inhibition of SRC at 1 uM relative to control.
The target of assay [20] is Aurora kinase B (Homo sapiens) (UniProt Q96GD4). Briefly: Inhibition of AURKB at 1 uM relative to control.
The target in assay [21] is 5'-AMP-activated protein kinase catalytic subunit alpha-1 (Homo sapiens) (UniProt Q13131). Kind of assay: Inhibition of AMPK alpha-1/beta-1/gamma-1 at 1 uM relative to control.
For assay [22], the target named is Serine/threonine-protein kinase Chk1 (Homo sapiens) (UniProt O14757). Kind of assay: Inhibition of CHK1 at 1 uM relative to control.
For assay [23], the target named is Tyrosine-protein kinase JAK2 (Homo sapiens) (UniProt O60674). Briefly: Inhibition of JAK2 at 1 uM relative to control.
In assay [24] the target is Receptor-type tyrosine-protein kinase FLT3 (Homo sapiens) (UniProt P36888). Briefly: Inhibition of FLT3 at 1 uM relative to control.
The target in assay [25] is Epidermal growth factor receptor (Homo sapiens) (UniProt P00533). Briefly: Inhibition of EGFR at 1 uM relative to control.
In assay [26] the target is Phosphatidylinositol 4,5-bisphosphate 3-kinase catalytic subunit gamma isoform (Homo sapiens) (UniProt P48736). Kind of assay: Inhibition of PIK3CG at 1 uM relative to control.
The target in assay [27] is RAC-alpha serine/threonine-protein kinase (Homo sapiens) (UniProt P31749). Kind of assay: Inhibition of AKT1 at 1 uM relative to control.
Assay [28] deals with Hepatocyte growth factor receptor (Homo sapiens) (UniProt P08581). Kind of assay: Inhibition of cMET at 1 uM relative to control.
Assay [29] concerns the target High affinity nerve growth factor receptor (Homo sapiens) (UniProt P04629). Briefly: Inhibition of NTRK1 at 1 uM relative to control.
Assay [30] addresses Cyclin-dependent kinase 2 (Homo sapiens) (UniProt P24941). Briefly: Inhibition of CDK2/Cyclin A at 1 uM relative to control.
For assay [31], the target named is Serine/threonine-protein kinase PLK1 (Homo sapiens) (UniProt P53350). Briefly: Inhibition of PLK1 at 1 uM relative to control.
Assay [32] addresses Glycogen synthase kinase-3 beta (Homo sapiens) (UniProt P49841). Briefly: Inhibition of GSK3-beta at 1 uM relative to control.
The target in assay [33] is Proto-oncogene tyrosine-protein kinase receptor Ret (Homo sapiens) (UniProt P07949). Kind of assay: Inhibition of RET at 1 uM relative to control.

Sequence of Aurora kinase A (Homo sapiens) (O14965 whole entry): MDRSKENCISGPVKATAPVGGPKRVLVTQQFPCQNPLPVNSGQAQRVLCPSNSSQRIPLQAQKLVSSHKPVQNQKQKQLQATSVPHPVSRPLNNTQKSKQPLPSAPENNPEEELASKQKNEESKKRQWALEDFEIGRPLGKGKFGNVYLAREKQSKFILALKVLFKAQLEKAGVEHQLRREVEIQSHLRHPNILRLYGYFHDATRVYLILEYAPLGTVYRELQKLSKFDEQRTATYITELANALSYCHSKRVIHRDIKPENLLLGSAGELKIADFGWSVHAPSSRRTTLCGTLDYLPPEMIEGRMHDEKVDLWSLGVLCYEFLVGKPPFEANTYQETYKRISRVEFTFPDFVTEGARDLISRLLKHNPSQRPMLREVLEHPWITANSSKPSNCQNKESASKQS
Sequence of Aurora kinase B (Homo sapiens) (Q96GD4 whole entry): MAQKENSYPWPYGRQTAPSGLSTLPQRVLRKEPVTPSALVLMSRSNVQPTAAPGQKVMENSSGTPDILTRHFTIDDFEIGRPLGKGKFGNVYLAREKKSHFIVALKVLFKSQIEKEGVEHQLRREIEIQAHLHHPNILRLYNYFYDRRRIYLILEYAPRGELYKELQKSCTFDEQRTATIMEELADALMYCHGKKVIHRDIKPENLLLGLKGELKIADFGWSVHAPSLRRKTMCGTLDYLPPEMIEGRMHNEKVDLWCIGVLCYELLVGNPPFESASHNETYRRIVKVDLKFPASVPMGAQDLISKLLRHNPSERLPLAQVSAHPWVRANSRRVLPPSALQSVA
Sequence of Vascular endothelial growth factor receptor 1 (Homo sapiens) (P17948 whole entry): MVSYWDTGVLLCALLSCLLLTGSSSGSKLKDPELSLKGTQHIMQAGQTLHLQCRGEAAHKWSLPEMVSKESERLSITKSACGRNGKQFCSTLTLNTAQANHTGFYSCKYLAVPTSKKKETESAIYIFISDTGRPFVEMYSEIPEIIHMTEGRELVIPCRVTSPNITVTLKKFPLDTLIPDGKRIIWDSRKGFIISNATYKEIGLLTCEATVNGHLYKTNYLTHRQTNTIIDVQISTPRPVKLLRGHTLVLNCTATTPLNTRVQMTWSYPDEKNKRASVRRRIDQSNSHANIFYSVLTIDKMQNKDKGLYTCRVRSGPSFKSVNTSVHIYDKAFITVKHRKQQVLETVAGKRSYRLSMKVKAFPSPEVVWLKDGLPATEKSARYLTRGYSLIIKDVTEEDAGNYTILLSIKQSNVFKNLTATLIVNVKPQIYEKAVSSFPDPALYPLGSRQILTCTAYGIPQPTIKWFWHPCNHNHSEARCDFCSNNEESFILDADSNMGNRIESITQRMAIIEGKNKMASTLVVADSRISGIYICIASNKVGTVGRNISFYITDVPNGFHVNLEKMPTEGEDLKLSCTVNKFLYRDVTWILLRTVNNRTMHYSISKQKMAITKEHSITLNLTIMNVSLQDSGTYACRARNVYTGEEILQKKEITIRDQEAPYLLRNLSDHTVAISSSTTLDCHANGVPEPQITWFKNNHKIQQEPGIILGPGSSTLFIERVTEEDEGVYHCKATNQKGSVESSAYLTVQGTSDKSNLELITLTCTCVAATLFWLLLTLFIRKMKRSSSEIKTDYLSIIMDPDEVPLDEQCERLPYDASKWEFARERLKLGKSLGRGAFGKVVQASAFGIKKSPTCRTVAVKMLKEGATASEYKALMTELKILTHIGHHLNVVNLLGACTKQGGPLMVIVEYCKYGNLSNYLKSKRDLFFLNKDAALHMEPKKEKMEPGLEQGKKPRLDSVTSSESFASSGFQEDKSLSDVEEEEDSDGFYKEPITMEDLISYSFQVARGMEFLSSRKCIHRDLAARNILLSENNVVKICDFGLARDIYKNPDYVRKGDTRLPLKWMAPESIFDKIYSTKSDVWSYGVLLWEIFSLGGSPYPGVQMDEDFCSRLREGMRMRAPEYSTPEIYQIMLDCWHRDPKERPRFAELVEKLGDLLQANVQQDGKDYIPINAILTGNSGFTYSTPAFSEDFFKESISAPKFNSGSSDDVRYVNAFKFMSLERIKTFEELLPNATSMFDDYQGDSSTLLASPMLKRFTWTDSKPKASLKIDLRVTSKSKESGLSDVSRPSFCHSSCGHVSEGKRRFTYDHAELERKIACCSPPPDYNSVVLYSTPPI
Sequence of Phosphatidylinositol 4,5-bisphosphate 3-kinase catalytic subunit gamma isoform (Homo sapiens) (P48736 whole entry, looked up, canonical isoform): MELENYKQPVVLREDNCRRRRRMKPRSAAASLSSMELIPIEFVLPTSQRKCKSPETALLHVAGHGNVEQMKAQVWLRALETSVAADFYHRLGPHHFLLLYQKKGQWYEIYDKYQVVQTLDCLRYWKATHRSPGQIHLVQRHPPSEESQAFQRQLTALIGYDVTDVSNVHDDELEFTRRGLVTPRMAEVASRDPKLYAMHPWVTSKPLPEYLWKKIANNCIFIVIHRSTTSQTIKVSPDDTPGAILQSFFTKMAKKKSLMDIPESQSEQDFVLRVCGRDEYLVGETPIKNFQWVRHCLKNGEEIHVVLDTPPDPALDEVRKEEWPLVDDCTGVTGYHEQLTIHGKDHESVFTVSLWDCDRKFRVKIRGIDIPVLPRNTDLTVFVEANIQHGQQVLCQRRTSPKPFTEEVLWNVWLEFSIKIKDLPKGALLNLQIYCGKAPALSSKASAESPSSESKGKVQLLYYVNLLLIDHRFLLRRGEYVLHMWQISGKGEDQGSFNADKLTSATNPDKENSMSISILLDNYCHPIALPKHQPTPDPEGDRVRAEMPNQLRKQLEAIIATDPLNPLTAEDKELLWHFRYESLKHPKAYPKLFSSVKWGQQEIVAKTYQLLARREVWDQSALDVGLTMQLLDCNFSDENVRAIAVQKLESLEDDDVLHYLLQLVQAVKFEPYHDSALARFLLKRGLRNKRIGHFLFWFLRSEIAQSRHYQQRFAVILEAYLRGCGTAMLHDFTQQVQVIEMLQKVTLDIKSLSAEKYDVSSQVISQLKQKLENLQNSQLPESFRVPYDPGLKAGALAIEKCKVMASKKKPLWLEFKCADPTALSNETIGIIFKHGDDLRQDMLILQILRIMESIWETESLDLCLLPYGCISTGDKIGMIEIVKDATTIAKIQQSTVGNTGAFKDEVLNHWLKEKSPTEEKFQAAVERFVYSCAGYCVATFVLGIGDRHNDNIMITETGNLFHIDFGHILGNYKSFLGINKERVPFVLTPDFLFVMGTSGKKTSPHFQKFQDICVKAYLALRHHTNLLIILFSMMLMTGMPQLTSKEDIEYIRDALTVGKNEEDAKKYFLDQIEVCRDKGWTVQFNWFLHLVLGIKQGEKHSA
Sequence of Mitogen-activated protein kinase 14 (Homo sapiens) (Q16539 whole entry): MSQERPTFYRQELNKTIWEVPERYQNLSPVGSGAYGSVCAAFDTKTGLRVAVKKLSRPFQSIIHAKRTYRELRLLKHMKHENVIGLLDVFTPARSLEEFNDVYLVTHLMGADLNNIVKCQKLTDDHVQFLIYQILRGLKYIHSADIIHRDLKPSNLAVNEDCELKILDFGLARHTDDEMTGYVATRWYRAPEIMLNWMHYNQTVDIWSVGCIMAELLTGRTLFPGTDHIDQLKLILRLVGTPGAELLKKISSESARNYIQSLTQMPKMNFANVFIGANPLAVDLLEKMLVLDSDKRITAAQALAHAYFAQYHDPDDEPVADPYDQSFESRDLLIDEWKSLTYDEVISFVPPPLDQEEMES
Sequence of Proto-oncogene tyrosine-protein kinase Src (Homo sapiens) (P12931 2-536 limits assumed): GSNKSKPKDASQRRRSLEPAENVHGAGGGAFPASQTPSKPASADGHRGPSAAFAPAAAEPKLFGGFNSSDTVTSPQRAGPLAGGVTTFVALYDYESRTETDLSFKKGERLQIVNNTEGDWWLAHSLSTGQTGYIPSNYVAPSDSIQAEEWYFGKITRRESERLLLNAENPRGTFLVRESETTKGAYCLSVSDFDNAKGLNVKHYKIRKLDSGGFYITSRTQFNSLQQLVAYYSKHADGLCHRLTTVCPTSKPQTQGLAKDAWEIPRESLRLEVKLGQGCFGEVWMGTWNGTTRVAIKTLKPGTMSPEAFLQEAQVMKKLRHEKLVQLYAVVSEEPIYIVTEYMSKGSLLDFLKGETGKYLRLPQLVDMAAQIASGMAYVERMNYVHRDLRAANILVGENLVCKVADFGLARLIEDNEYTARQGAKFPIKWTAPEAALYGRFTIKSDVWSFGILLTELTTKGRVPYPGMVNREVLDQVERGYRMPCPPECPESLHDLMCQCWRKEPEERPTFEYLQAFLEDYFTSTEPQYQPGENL
Sequence of Serine/threonine-protein kinase PLK1 (Homo sapiens) (P53350 whole entry): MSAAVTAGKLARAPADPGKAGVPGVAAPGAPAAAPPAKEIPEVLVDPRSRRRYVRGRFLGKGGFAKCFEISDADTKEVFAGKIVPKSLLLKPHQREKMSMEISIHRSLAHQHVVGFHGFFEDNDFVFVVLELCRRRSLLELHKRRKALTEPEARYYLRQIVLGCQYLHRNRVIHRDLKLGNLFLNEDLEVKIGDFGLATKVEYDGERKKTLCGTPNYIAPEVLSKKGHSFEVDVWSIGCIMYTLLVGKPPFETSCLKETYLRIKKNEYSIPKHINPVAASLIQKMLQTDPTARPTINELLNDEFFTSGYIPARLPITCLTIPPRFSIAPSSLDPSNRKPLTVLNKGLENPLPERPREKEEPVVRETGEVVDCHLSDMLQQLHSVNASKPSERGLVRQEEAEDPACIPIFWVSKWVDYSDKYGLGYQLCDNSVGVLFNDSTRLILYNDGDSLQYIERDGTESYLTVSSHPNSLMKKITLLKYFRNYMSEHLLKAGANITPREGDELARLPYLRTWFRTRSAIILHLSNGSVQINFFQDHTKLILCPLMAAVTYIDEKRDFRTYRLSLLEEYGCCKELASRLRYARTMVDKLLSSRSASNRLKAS
Sequence of Aurora kinase C (Homo sapiens) (Q9UQB9 whole entry): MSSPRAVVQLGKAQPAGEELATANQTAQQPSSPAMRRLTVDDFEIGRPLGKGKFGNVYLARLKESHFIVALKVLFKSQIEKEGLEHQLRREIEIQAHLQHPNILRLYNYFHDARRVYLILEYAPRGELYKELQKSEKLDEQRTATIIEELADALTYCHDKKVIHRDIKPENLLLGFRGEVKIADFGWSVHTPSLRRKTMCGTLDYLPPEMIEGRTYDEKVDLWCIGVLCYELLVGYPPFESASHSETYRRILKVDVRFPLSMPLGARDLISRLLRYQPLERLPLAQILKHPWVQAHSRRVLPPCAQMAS

As to `CCOC(=O)c1c(C)n[nH]c1N/N=C/c1ccccc1`, the inhibition in [1] was found to be 16.4%.

On to `CCOC(=O)c1c(C)n[nH]c1N/N=C/c1cccc2[nH]ccc12`, for which half-maximal inhibition at Aurora kinase A (IC50) was put at 13.7 µM. In addition, the inhibition in assay [1] is 50.3%.

For the compound `CCOC(=O)c1c(C)n[nH]c1N/N=C(\C)c1ccc(OC)cc1`, the inhibition in assay [1] is 18.2%.

For the compound `COc1ccc(/C=N/Nc2[nH]nc(C)c2C(=O)NCCc2ccc(OC)cc2)cc1`, the IC50 at Aurora kinase A worked out at 1.58 µM.

In the case of `CCOC(=O)c1c(C)n[nH]c1N/N=C/c1ccc(-c2ccccc2)cc1`, the inhibition in assay [1] worked out at 27.5%.

With `CCOC(=O)c1c(C)n[nH]c1N/N=C/c1ccc(N2CCN(C)CC2)cc1`, the inhibition in assay [1] is 41%.

For `COc1ccc(/C=N/Nc2[nH]nc(C)c2C(=O)OCc2ccccc2)cc1`, it took 5.25 µM to reach half-maximal inhibition on Aurora kinase A (IC50).

`CCOC(=O)c1c(C)n[nH]c1N/N=C/c1ccc(OC)cc1` had an IC50 at Aurora kinase A of 15.1 µM. Further, the inhibition in assay [1] was 33.9%.

At Aurora kinase A, `COc1ccc(/C=N/Nc2[nH]nc(C)c2C(=O)NCc2ccc(OC)cc2)cc1` showed an IC50 of 1.62 µM.

For the compound `COc1ccc(/C=N/Nc2[nH]nc(C)c2C(=O)Nc2ccc(NC(C)=O)cc2)cc1`, the IC50 against Aurora kinase A stood at 0.719 µM.

`COc1ccc(/C=N/Nc2[nH]nc(C)c2C(=O)NCCc2cccnc2)cc1`: it took 1.48 µM to reach half-maximal inhibition on Aurora kinase A (IC50). This IC50 is about 2.1-fold higher than that of the compound before.

Take `COc1ccc(/C=N/Nc2[nH]nc(C)c2C(=O)Nc2ccccc2OC)cc1`: the IC50 at Aurora kinase A amounted to 1.09 µM. This IC50 and that of the compound before are within 1.5-fold of each other.

`COc1ccc(/C=N/Nc2[nH]nc(C)c2C(=O)NCCc2c[nH]cn2)cc1` came in with an IC50 against Aurora kinase A of 1.94 µM.

With `COc1ccc(/C=N/Nc2[nH]nc(C)c2C(=O)N(C)c2ccccc2)cc1`, the IC50 against Aurora kinase A is > 50 µM.

For `COc1ccc(/C=N/Nc2[nH]nc(C)c2C(=O)Nc2ccc(OC)cc2)cc1`, inhibition on Aurora kinase A was half-maximal at 0.46 µM (IC50).

In the case of `CCOC(=O)c1c(C)n[nH]c1N/N=C/Cc1ccccc1`, the inhibition in assay [1] stood at 3.6%.

In the case of `COc1ccc(/C=N/Nc2[nH]nc(C)c2C(=O)Nc2ccc(OC)c(OC)c2)cc1`, 0.96 µM corresponded to half-maximal inhibition on Aurora kinase A (IC50).

For the compound `COc1ccc(/C=N/Nc2[nH]nc(C)c2C(=O)NCCCc2ccccc2)cc1`, the IC50 on Aurora kinase A came to 1.94 µM. Against the preceding compound, the IC50 is about 2-fold higher.

The compound `COc1ccc(/C=N/Nc2[nH]nc(C)c2C(=O)NCc2ccccc2)cc1` registered an IC50 against Aurora kinase A of 1.58 µM.

As for `COc1ccc(/C=N/Nc2[nH]nc(C)c2C(=O)Nc2ccc(N(C)C)cc2)cc1`, it took 1.57 µM to reach half-maximal inhibition on Aurora kinase A (IC50).

`COc1ccc(/C=N/Nc2[nH]nc(C)c2C(=O)NCc2cccc(OC)c2)cc1`: on Aurora kinase A, the IC50 worked out at 0.838 µM.

Compound `COc1ccc(/C=N/Nc2[nH]nc(C)c2C(=O)NCCc2ccccc2)cc1` came in with an IC50 against Aurora kinase A of 1.35 µM.

Consider `CCOC(=O)c1c(C)n[nH]c1N/N=C/c1ccc2[nH]ccc2c1`, for which the IC50 at Aurora kinase A was 11.5 µM. Further, the inhibition in assay [1] turned out to be 50%.

In the case of `COc1ccc(/C=N/Nc2[nH]nc(C)c2C(=O)Nc2cccc(OC)c2)cc1`, the IC50 against Aurora kinase A stood at 0.449 µM.

On to `COc1ccc(/C=N/Nc2[nH]nc(C)c2C(=O)Nc2ccccc2)cc1`, for which the IC50 at Aurora kinase A is 0.804 µM.

The compound `COc1ccc(/C=N/Nc2[nH]nc(C)c2C(=O)NCCc2cccc(OC)c2)cc1` showed an IC50 on Aurora kinase A of 2.9 µM.

On to `COc1ccc(/C=N/Nc2[nH]nc(C)c2C(=O)Nc2cccc(NC(C)=O)c2)cc1`, for which the inhibition in assay [2] is -1%; in assay [3], 4%; in assay [4], 27%; in assay [5] it was 11%; in assay [6], 45%; in assay [7], 1%. In addition, the inhibition in assay [8] was 17%; in assay [9], 51%; in assay [11] it was -6%; in [12], 91%; in assay [13] it was 19%; in [14], 17%. The inhibition is -8% in [15]; 26% in assay [16]; 61% in assay [17]; 33% in assay [19]; 36% in assay [20]; 31% in assay [21]. The inhibition was 21% in [22]; 56% in assay [23]; 48% in [24]; 8% in [25]; -3% in assay [26]; 13% in assay [27]. Also, the inhibition amounted to 19% in assay [28]; 66% in assay [29]; 48% in [30]; 11% in assay [31]; 32% in assay [32]; 76% in assay [33]. Moreover, the Activity result in [10] and in [18] was “Dose-dependent effect” each time.

Regarding `COc1ccc(/C=N/Nc2[nH]nc(C)c2C(=O)N(C)Cc2ccccc2)cc1`, at Aurora kinase A, the concentration for half-maximal inhibition (IC50) is > 50 µM.

Turning to `COc1ccc(/C=N/Nc2[nH]nc(C)c2C(=O)Nc2ccc(F)cc2)cc1`, half-maximal inhibition on Aurora kinase A (IC50) was put at 1.45 µM. This counts as single-digit micromolar.

Compound `COc1ccc(/C=N/Nc2[nH]nc(C)c2C(=O)NCc2cccc(NC(C)=O)c2)cc1` showed an IC50 at Aurora kinase A of 1.75 µM.

Consider `CCOC(=O)c1c(C)n[nH]c1N/N=C/c1ccc(F)cc1`, for which, in [1], the inhibition came to 36.5%.

The compound `COc1ccc(/C=N/Nc2[nH]nc(C)c2C(=O)NCCc2c[nH]c3ccccc23)cc1` displayed an IC50 against Aurora kinase A of 1.07 µM.
